Reference: ChEMBL document CHEMBL1122058, “Agents for the treatment of brain injury. 1. (Aryloxy)alkanoic acids” (J Med Chem, 1982)
Active and inactive are the calls of the source. The calls are words filed in the database; no cut-off is given here.

Columns and labels:
Felis catus [1] = organism: Felis catus; test: In vitro inhibition of HCO3- stimulated swelling in cat cerebrocortical tissue slice; format: functional; details: read-out: I 50
How it was run: (§1)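 Cat cerebral cortex slices (~150 mg, 0.5 mm) incubated aerobically 60 min at 37 °C in K+-rich (27 mM) Hepes-buffered saline-glucose with test compound as Na salt. HCO3- (NaHCO3 or TEAB) added from sidearm at 20 min to 10 mM final; HCO3- flasks gassed with 2.5% CO2/97.5% O2. Swelling by reweighing; Na+/K+ by flame photometry, Cl- by amperometric titration. Units: per g initial fresh weight; means ± SE, Student's t test.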

Rattus norvegicus [2] = organism: Rattus norvegicus; test: Relative salidiuretic efficacy was scored in Rat; weak; format: functional, organism-based; details: Urine
[3] = Distribution coefficient (D %) between octanol and buffer of pH 7.4; format: physicochemical; details: octanol/water
[4] = Dissociation constant (pKa) (determined in 30% EtOH); format: physicochemical
Rattus norvegicus [5] = organism: Rattus norvegicus; test: Relative salidiuretic efficacy was scored in Rat; inactive; format: functional, organism-based; details: Urine
Felis catus [6] = test: Relative salidiuretic efficacy was scored in cat upon intravenous administration of 20 mg/kg of Na salt; inactive; format: functional, organism-based; parameters: dose 20 mg/kg; details: Urine
Felis catus [7] = test: Mortality of animals recorded as the number of animals dead out of the total animals (16) taken for the study at dose 1 mg/kg; format: functional
How it was run: (§2)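 Adult conditioned cats (2.5–4 kg) under iv methohexital (13.25 mg/kg, plus 2.75 mg/kg if needed) received machine-induced acceleration/deceleration head injury. Forty min later they were paralysed with gallamine and ventilated with 6% O2/94% N2 for 60 min (arterial pO2 23 ± 1 torr). Drug was given iv 20 min post-injury, before hypoxemia. Mortality was scored as dead/total, chi-square tested.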

Canis familiaris [8] = organism: Canis familiaris; test: Relative salidiuretic efficacy was scored in dog; Marginal; format: functional, organism-based; details: Canis lupus familiaris; Urine
Rattus norvegicus [9] = organism: Rattus norvegicus; test: Relative salidiuretic efficacy was scored in Rat; Marginal; format: functional, organism-based; details: Urine
Felis catus [10] = test: Mortality of animals recorded as the number of animals dead out of the total animals (18) taken for the study at dose 30 mg/kg given q.i.d.; format: functional; how it was run: as §2
Canis familiaris [11] = organism: Canis familiaris; test: Relative salidiuretic efficacy was scored in dog; weak; format: functional, organism-based; details: Canis lupus familiaris; Urine
Pan troglodytes [12] = organism: Pan troglodytes; test: Relative salidiuretic efficacy was scored in chimpanzee; weak; format: functional, organism-based; details: Urine
Felis catus [13] = organism: Felis catus; test: In vitro inhibition of HCO3- stimulated swelling in cat cerebrocortical tissue slice; At no concentration was swelling inhibited 100%; format: functional; details: read-out: I 50; how it was run: as §1
Canis familiaris [14] = organism: Canis familiaris; test: Relative salidiuretic efficacy was scored in dog; moderate; format: functional, organism-based; details: Canis lupus familiaris; Urine
Pan troglodytes [15] = organism: Pan troglodytes; test: Relative salidiuretic efficacy was scored in chimpanzee; moderate; format: functional, organism-based; details: Urine
Rattus norvegicus [16] = organism: Rattus norvegicus; test: Relative salidiuretic efficacy was scored in Rat; moderate; format: functional, organism-based; details: Urine

For `CCCC[C@@]1(C2CCCC2)Cc2cc(OCC(=O)O)c(Cl)c(Cl)c2C1=O`, the IC50 (Felis catus [1]) was 50000 nM, the Relative salidiuretic activity (Rattus norvegicus [2]) was “weak” and the Distribution [3] was 99%. The pKa [4] was 3.9.

With `CCCC[C@]1(C2CCCC2)Cc2cc(OCC(=O)O)c(Cl)c(Cl)c2C1=O` the IC50 (Felis catus [1]) was 0.3 nM, the Relative salidiuretic activity (Rattus norvegicus [2]) was “weak” and the Distribution [3] was 99%. The pKa [4] was 3.9.

With `CCCC[C@]1(C2CCCC2)Cc2cc(OCCCC(=O)O)c(Cl)c(Cl)c2C1=O` the IC50 (Felis catus [1]) was 1000 nM, the Distribution [3] was 99.9% and the Relative salidiuretic activity (Rattus norvegicus [5]) was “inactive”. The pKa [4] was 4.4.

For `C[C@]1(C2CCCC2)Cc2cc(OCCCC(=O)O)c(Cl)c(Cl)c2C1=O`, the Relative salidiuretic activity (Felis catus [6]) was “inactive”, the IC50 (Felis catus [1]) was 10 nM and the Distribution [3] was 99%. For the same molecule, the Relative salidiuretic activity (Rattus norvegicus [5]) was “inactive”, the pKa [4] was 5.7 and the Mortality (Felis catus [7]) was 5.

With `CCCC[C@@]1(C2CCCC2)Cc2cc(OCCCC(=O)O)c(Cl)c(Cl)c2C1=O` the Distribution [3] was 99.9%, the Relative salidiuretic activity (Rattus norvegicus [5]) was “inactive” and the pKa [4] was 4.4.

In the case of `C[C@@]1(C2CCCC2)Cc2cc(OCCCC(=O)O)c(Cl)c(Cl)c2C1=O`, the IC50 (Felis catus [1]) is reported as 250 nM, the Relative salidiuretic activity (Canis familiaris [8]) is reported as “inactive” and the Relative salidiuretic activity (Rattus norvegicus [9]) is reported as “inactive”. For the same molecule, the Distribution [3] was 99% and the pKa [4] was 5.7.

`C[C@H]1CC2C(C(O)CC3(C)C2CC[C@]3(O)C(=O)COC(=O)CCC(=O)[O-])C2(C)C=CC(=O)C=C12.[Na+]` (stereo partly drawn) gave a Mortality (Felis catus [10]) of 9.

For `CCC(C)C(=O)c1ccc(OCC(=O)O)c(Cl)c1Cl` (stereo not drawn), the Relative salidiuretic activity (Canis familiaris [11]) was “weak”, the IC50 (Felis catus [1]) was 500 nM and the Relative salidiuretic activity (Pan troglodytes [12]) was “weak”. For the same molecule, the Distribution [3] was 96%, the Relative salidiuretic activity (Rattus norvegicus [5]) was “inactive” and the pKa [4] was 3.5.

For `CC(C)(Oc1cc2c(c(Cl)c1Cl)C(=O)C(C)(C1CCCC1)C2)C(=O)O` (racemic), the IC50 (Felis catus [1]) was > 100000 nM, the Distribution [3] was 98.6% and the pKa [4] was 3.7.

For `CCCC1(C2CCCC2)Cc2cc(OCCCC(=O)O)c(Cl)c(Cl)c2C1=O` (racemic), the Relative salidiuretic activity (Rattus norvegicus [9]) was “Marginal”, the IC50 (Felis catus [13]) was 8 nM and the Distribution [3] was 99.6%. It also gave a pKa [4] of 4.1.

With `CC1(C2CCCC2)Cc2cc(OC/C=C/CC(=O)O)c(Cl)c(Cl)c2C1=O` (racemic) the IC50 (Felis catus [1]) was > 40000 nM, the Distribution [3] was 98% and the pKa [4] was 5.1.

For `CCCCC1(C2CCCC2)Cc2cc(OCCCC(=O)O)c(Cl)c(Cl)c2C1=O` (racemic), the IC50 (Felis catus [1]) was 4 nM, the Distribution [3] was 99.8% and the Relative salidiuretic activity (Rattus norvegicus [5]) was “inactive”. For the same molecule, the pKa [4] was 4.4.

With `CCC1(C2CCCC2)Cc2cc(OCC(=O)O)c(Cl)c(Cl)c2C1=O` (racemic) the Relative salidiuretic activity (Canis familiaris [14]) was “moderate”, the Relative salidiuretic activity (Pan troglodytes [15]) was “moderate” and the IC50 (Felis catus [1]) was 1 nM. For the same molecule, the Relative salidiuretic activity (Rattus norvegicus [16]) was “moderate”, the Distribution [3] was 97% and the pKa [4] was 3.9.
